{"source": "ChEMBL document CHEMBL3227928", "about": "“Phosphonate analogue of 2'-deoxy-5-fluorouridylic acid” (J Med Chem, 1979)", "key": {"[1]": {"test": "Cytotoxicity against human Hep2 cells assessed as growth inhibition", "assay_type": "functional", "settings": "HEp-2, read-out: ED50 (the source's name)"}, "[2]": {"test": "Inhibition of Escherichia coli thymidylate synthetase using dUMP as substrate preincubated for 20 mins followed by substrate addition", "summary_of_the_method": "(§1)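 Enzyme and inhibitor preincubated 20 min at 30 °C in assay mix with 0.11 M 2-mercaptoethanol, 3 × 10^-4 M tetrahydrofolate, 0.012 M formaldehyde and 0.021 M MgCl2. Reaction started by adding dUMP to 4 × 10^-5 M. Enzyme concentrations were 8 × 10^-9 M for L. casei, 8 × 10^-9 M for E. coli (calculated assuming the L. casei turnover number) and 4 × 10^-9 M for T2. Concentration giving 50% inhibition reported.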"}, "[3]": {"target": "T1, Thymidylate synthase (Lactobacillus casei) (UniProt P00469)", "T1 sequence (whole entry)": "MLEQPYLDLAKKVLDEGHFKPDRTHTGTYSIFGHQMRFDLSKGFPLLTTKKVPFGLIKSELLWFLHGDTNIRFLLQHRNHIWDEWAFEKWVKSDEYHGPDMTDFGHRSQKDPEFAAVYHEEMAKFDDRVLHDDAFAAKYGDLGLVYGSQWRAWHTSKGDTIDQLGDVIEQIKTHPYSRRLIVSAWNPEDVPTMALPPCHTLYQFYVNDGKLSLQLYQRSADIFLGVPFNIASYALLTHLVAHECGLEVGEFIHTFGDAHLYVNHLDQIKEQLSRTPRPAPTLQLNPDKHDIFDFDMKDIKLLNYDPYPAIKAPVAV", "test": "Inhibition of Lactobacillus casei thymidylate synthetase using dUMP as substrate at 20 uM preincubated for 40 mins followed by substrate addition relative to control", "settings": "Lacticaseibacillus casei"}, "[4]": {"target": "T1, Thymidylate synthase (Lactobacillus casei)", "test": "Inhibition of Lactobacillus casei thymidylate synthetase using dUMP as substrate at 20 uM preincubated for 0 mins followed by substrate addition relative to control", "settings": "Lacticaseibacillus casei"}, "[5]": {"target": "T1, Thymidylate synthase (Lactobacillus casei)", "test": "Inhibition of Lactobacillus casei thymidylate synthetase using dUMP as substrate at 20 uM preincubated for 5 mins followed by substrate addition relative to control", "settings": "Lacticaseibacillus casei"}, "[6]": {"test": "Inhibition of coliphage T2 thymidylate synthetase using dUMP as substrate preincubated for 20 mins followed by substrate addition", "parameters": "species or system Enterobacteria phage T2", "summary_of_the_method": "as §1"}, "[7]": {"target": "T1, Thymidylate synthase (Lactobacillus casei)", "test": "Inhibition of Lactobacillus casei thymidylate synthetase using dUMP as substrate at 20 uM preincubated for 10 mins followed by substrate addition relative to control", "settings": "Lacticaseibacillus casei"}, "Thymidylate synthase": {"target": "T2, Thymidylate synthase (Lactobacillus casei, UniProt P00469)", "T2 sequence (P00469 whole entry)": "T1 sequence (whole entry)", "test": "Inhibition of Lactobacillus casei thymidylate synthetase using dUMP as substrate preincubated for 20 mins followed by substrate addition", "parameters": "species or system Lacticaseibacillus casei", "summary_of_the_method": "as §1"}, "[8]": {"target": "T1, Thymidylate synthase (Lactobacillus casei)", "test": "Inhibition of Lactobacillus casei thymidylate synthetase using dUMP as substrate at 20 uM preincubated for 20 mins followed by substrate addition relative to control", "settings": "Lacticaseibacillus casei"}}}
{"compound": "O=c1[nH]c(=O)n([C@H]2C[C@H](O)[C@@H](CCP(=O)(O)O)O2)cc1F", "values": [{"measurement": "EC50", "setting": "[1]", "value": 45, "unit": "µM"}, {"measurement": "IC50", "setting": "[2]", "value": 0.6, "unit": "µM"}, {"measurement": "inhibition", "setting": "[3]", "value": 85, "unit": "%"}, {"measurement": "inhibition", "setting": "[4]", "value": 0, "unit": "%"}, {"measurement": "inhibition", "setting": "[5]", "value": 45, "unit": "%"}, {"measurement": "IC50", "setting": "[6]", "value": 0.06, "unit": "µM"}, {"measurement": "inhibition", "setting": "[7]", "value": 64, "unit": "%"}, {"measurement": "IC50", "setting": "Thymidylate synthase", "value": 7, "unit": "µM"}, {"measurement": "inhibition", "setting": "[8]", "value": 75, "unit": "%"}]}
